# Assay outcomes: PubChem, The Scripps Research Institute Molecular Screening Center
# TDP2 absorb: human TDP2 enzyme inhibitors, primary screen, biochemical, epi absorbance, recombinant enzyme; T5PNP hydrolysis, p-nitrophenol absorbance 415 nm; hit rate 0.34% among 370,000; inhibition, % at 12.8 µM;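 active = inhibition above the mean of all tested compounds plus 3 SD, set per campaign, cut at about 25% in these data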;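 also: 0% = DMSO with enzyme and 100% = buffer with substrate but no TDP2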
#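 Assay system: recombinant human TDP2 / Reagent: T5PNP substrate at 5 mM, a TopII-DNA adduct mimic / Measured by: epi absorbance from released p-nitrophenol / Evaluation: % inhibition relative to enzyme-containing and enzyme-free wells / Control set: enzyme-free and DMSO wells / Replicates: each compound tested once, singlicate / Schedule: enzyme reaction with compound for 2 h at 37 °C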
# PRMT1 inh: PRMT1 methyltransferase inhibitors, primary screen, biochemical, fluorescence polarization; hit rate 1.3% among 370,000; AID 652257, 2013; recombinant PRMT1, activity-based probe fluorescence polarization; Protein arginine N-methyltransferase 1 (Homo sapiens), Q99873; inhibition, % at 2.79 µM;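 active = inhibition above about 21% made by adding two undisclosed values, limit read from the data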
# eLon inh: inhibitors of E. coli Lon protease, primary screen, biochemical, fluorescence polarization; P0A9M0; purified E. coli Lon protease; inhibition, % at 7.94 µM; hit rate 0.42% among 360,000; AID 602123, 2011; in the data active = inhibition above about 13%, passing the limit was not always enough;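 also: 0% = enzyme with probe and DMSO and 100% = no enzyme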
# Target sequence (P0A9M0 whole entry, looked up): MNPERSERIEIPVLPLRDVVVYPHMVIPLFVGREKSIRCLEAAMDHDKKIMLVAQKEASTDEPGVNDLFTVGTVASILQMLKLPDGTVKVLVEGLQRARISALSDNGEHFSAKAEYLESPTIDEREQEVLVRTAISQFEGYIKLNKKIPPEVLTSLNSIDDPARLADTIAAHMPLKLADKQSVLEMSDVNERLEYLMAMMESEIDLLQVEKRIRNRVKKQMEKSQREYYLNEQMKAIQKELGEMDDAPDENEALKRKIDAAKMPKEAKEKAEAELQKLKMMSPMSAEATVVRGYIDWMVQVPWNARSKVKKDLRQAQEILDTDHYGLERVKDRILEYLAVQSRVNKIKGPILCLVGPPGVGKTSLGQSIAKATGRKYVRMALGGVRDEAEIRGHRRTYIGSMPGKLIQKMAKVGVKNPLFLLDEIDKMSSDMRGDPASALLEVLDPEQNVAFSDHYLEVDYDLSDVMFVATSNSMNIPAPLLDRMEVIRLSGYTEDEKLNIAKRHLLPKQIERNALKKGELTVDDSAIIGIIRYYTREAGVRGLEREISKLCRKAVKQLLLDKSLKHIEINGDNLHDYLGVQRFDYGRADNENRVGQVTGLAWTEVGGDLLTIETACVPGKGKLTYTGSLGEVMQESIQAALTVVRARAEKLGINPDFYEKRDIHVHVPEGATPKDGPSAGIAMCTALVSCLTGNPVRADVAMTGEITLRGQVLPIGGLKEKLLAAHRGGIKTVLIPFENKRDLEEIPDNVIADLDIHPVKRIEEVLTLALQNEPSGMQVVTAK
# PAD4 inh: human PAD4 inhibitors, primary screen, biochemical, fluorescence polarization, 1536-well format | Protein-arginine deiminase type-4 (Homo sapiens), Q9UM07 | recombinant PAD4, RCA probe fluorescence polarization | inhibition, % at 6.36 µM | hit rate 0.41% among 330,000;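 active = percent inhibition above a cutoff equal to the mean of all tested compounds plus 3 SD, cut at about 15% in these data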;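 also: 0% = PAD4 with RCA probe and DMSO and 100% = probe without PAD4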
# GSTO1 counter: inhibitors of recombinant GSTO1, primary screen, counter-screen for RBBP9 inhibitor project, biochemical, fluorescence polarization. Glutathione S-transferase omega-1 (Homo sapiens), P78417. activity-based probe fluorescence polarization. inhibition, % at 5.96 µM. hit rate 1.1% among 300,000;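 active = inhibition above the campaign mean inhibition plus 3 SD, cut at about 35% in these data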;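 also: 0% = GSTO1-1 with DMSO and 100% = wells lacking GSTO1-1 enzyme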
# PRMT1 confirm: PRMT1 methyltransferase inhibitors, confirmation, biochemical, fluorescence polarization, triplicate; hit rate 42% among 3,300; inhibition, % at 2.79 µM; shares compounds with PRMT1 inh; AID 687036, 2013; recombinant His-PRMT1, activity-based probe fluorescence polarization;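 active = mean inhibition across replicates above the hit cutoff derived for the earlier primary screen, cut at about 22% in these data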
# * = called active by the depositor; · = not tested or not shown; ! = not active in a repeat. Only some compounds are listed: those with a hit (about 2.5% of all), similar ones and a draw of the others.
SMILES,TDP2 absorb,PRMT1 inh,eLon inh,PAD4 inh,GSTO1 counter,PRMT1 confirm
O=C(O)CSc1c(-c2ccccc2)c2cc(Cl)ccc2[nH]c1=O,4,2,-1,-1,4,·
Cc1ccc2[nH]c(=O)c(CN(CCc3ccccc3)C(c3nnnn3Cc3ccco3)C(C)C)cc2c1 (centres undefined),7,27*,-10,-13,-11,12
CC[N+]1(C)CCC(O)(c2ccc(OC)cc2)C(C(=O)c2ccc(OC)cc2)C1 (centres undefined),8,26*,-25,·,·,13
COC(=O)c1ccc(CCc2cc(O)c(Br)cc2O)cc1,-9,103*,11,·,·,72*
O=C1c2cccc(O)c2C(=O)c2c(O)cc(CO)cc21,·,·,·,8,18,·
O=C1C(CSCc2ccccc2)NC(=S)N1c1ccccc1 (centres undefined),0,27*,12,-3,7,68*
COc1ccc(C(=S)N2CCCCCC2)cc1,-13,26*,2,3,-3,13
O=S(=O)([N-]c1nc2ccccc2nc1-[n+]1ccc(CCCc2ccccc2)cc1)c1cccs1,-3,3,14,-1,-9,·
Cc1nc2cc(NC(=O)N3CCN(c4ccccn4)CC3)ccc2o1,1,2,2,-8,0,·
CCOc1cc(N2CCOCC2)c(OCC)cc1NC(=O)COC(=O)/C=C/c1ccc(OC(F)F)cc1,-7,-1,-8,2,-7,·
COc1ccc(-c2cc(-c3ccco3)[nH]c(=O)c2C#N)cc1OC,6,27*,-22,-19,22,27*
Cc1ccc(S(=O)(=O)NCCSCc2ccco2)cc1,17,2,-2,-2,6,·
COC(=O)C1=C(C)N(Cc2ccccc2C(F)(F)F)C(=NCc2ccccc2)NC1c1cccc(F)c1 (centres undefined),-7,7,·,·,·,·
COCCNC(=O)C1(C)CCCN(C(=O)COc2ccccc2)C1 (centres undefined),0,-1,7,·,·,·
CC(=O)Nc1sc2c(c1-c1nc3ccccc3s1)CCN(C(C)C)CC2,-6,37*,·,·,·,11
c1ccc(-c2cc3c(N4CCCC4)ncnc3s2)cc1,-5,40*,-8,-3,2,0
O=C(CCc1ccccc1-c1ccccc1CCNC(=O)c1ccccc1)NCc1ccccc1,-3,2,·,·,·,·
Nc1c(C(=O)C2CC2)sc2nc(-c3cccs3)cc(C(F)(F)F)c12,-12,32*,-222,-4,-3,-1
O=C(CCN1C(=O)/C(=C/c2ccc(Cl)cc2)SC1=S)Nc1cccc(C(=O)O)c1,6,-4,4,-8,16,·
CCCCN(CC)CCCNC(=O)C1CCN(c2ncnc3c2sc2cccc(F)c23)CC1,-16,-2,1,-1,-3,·
COc1ccc(C(=O)NNC(=O)Cc2nc3ccccc3n2C)cc1,-4,1,-1,4,·,·
O=C(c1ccccc1)N1CC[C@H]2[C@H](CCCN2Cc2ccccc2)C1,0,2,·,·,·,·
COc1ccc(CN(C)C(=O)CCl)cc1,-7,2,1,·,·,·
Cc1ccc(NC(=O)CSC2=NCCN2)cc1,0,32*,5,1,-5,12
CCCc1nc2c(sc3nc4c(cc32)COC(C)(C)C4)c(=O)n1Cc1ccco1,-6,30*,-10,-2,3,9
SMILES,TDP2 absorb,PRMT1 inh,eLon inh,PAD4 inh,GSTO1 counter,PRMT1 confirm
Cc1cc(C)c2c(CC(=O)NC3CCS(=O)(=O)C3)coc2c1 (centres undefined),-9,-2,2,-1,7,·
Cc1ccc(S(=O)(=O)N2CCOCC2)cc1C(=O)NC1CCCC(C)C1C (centres undefined),0,-2,-15,-3,-8,·
CCCCn1c(-c2csc3ccccc23)n[nH]c1=S,0,1,-5,-2,0,·
CSc1nc(N)nc2c1ncn2C1OC(CO)CC1O (centres undefined),3,-2,1,·,·,·
CC(=O)Nc1ccc2c(c1)Cc1cc(N3C(=O)C=CC3=O)ccc1-2,12,91*,7,·,·,95*
CC(=O)c1ccc(-n2c(C)ccc2-c2ccccc2)cc1,0,33*,-5,-3,-2,2
O=C(O)CCCN1C(=O)/C(=C\c2ccc(-c3nc4ccccc4s3)o2)SC1=S,0,49*,-5,-5,22,12
Cc1ccc2sc(C)[n+](CCO)c2c1,4,58*,-2,9,0,33*
O=C(Nc1ccccc1)OCCN1C(=O)CCC12CCC(c1ccccc1)CC2 (centres undefined),6,-2,·,·,·,·
CC(=O)Nc1ccc(NC(=O)COC(=O)c2ccccc2SCC(=O)N2CCCC2)cc1,-12,29*,7,0,4,24*
Nc1c(C(=O)Nc2ccccc2)sc2nc(-c3cccnc3)ccc12,-9,40*,·,-4,6,2
COc1ccc(NC(=O)C(c2ccccn2)N(C(C)=O)c2ccc(C)cc2)cc1 (centres undefined),-3,0,16,-5,9,·
CCCOc1ccc(N2C(=O)CC(SCC(N)C(=O)OCC)C2=O)cc1 (centres undefined),2,27*,-5,-1,7,23*
CCCCn1c(N)c(N(CC(C)C)C(=O)c2ccc(S(=O)(=O)N3CCCCCC3)cc2)c(=O)[nH]c1=O,6,1,3,-1,-1,·
Cc1ccc(-n2c(SCC(=O)NN=Cc3ccc(-c4ccccc4)cc3)nnc2-c2ccccc2)cc1,-2,0,·,·,·,·
Cc1nnc(SCC2=C(C(=O)O)N3C(=O)C(NC(=O)C(C)n4nc(C(F)(F)F)cc4C)C3SC2)s1 (centres undefined),3,28*,-4,-3,1,10
O=C(O)CCc1ccc(-c2ccc(Br)cc2)o1,7,62*,-9,-2,17,62*
CC(C)n1c(=O)[nH][nH]c1=S,3,70*,2,1,2,91*
CN1CCC2(CC1)C1CN(C)CC=C1C(C#N)=C(N)C2(C#N)C#N (centres undefined),-2,40*,0,8,20,22*!
Fc1ccc(CSc2nnc3ccccn23)c(Cl)c1,2,46*,9,2,0,-2
COc1ccc(CCNC(=O)Nc2ccc3nc([C@@H]4O[C@H](CO)[C@@H](O)[C@H](O)[C@H]4O)[nH]c3c2)cc1Br,-5,-2,-4,·,·,·
Cc1ccc(N(CC(=O)N2CCCCCC2)S(C)(=O)=O)cc1Cl,6,0,-2,-1,-4,·
Cc1ccc(-c2cc(C(=O)Nc3ccccc3C)c3ccccc3n2)o1,2,44*,-6,-5,-1,14
